The target of assay [1] is T1, 5-hydroxytryptamine receptor 1A (Rattus norvegicus, UniProt P19327).
T1 sequence (P19327 whole entry): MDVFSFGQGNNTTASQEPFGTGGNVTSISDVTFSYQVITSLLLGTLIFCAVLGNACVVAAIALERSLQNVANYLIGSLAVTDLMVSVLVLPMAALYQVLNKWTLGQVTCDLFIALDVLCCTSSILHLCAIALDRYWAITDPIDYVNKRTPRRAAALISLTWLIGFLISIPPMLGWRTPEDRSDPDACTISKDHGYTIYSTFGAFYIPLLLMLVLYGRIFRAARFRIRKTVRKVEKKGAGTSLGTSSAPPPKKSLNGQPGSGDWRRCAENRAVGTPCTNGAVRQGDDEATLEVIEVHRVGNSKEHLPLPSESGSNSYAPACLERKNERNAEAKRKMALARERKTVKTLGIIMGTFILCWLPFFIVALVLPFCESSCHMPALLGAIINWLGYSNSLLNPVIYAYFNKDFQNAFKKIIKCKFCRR
In words: (§1) Binding affinity against serotonin 5-hydroxytryptamine 1A receptor using radioligand [3H]8-OH-DPAT binding assay. More on the design: species or system Homo sapiens. The method, boiled down: (§2)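 Rat hippocampal membranes labelled with [³H]-8-OH-DPAT (0.4 nM final); nonspecific binding with 8-OH-DPAT (1 µM).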

Assay [2] deals with T2, Adrenergic receptor alpha-1 (Rattus norvegicus, UniProt P15823+P23944+P43140).
T2 sequence (P15823 whole entry): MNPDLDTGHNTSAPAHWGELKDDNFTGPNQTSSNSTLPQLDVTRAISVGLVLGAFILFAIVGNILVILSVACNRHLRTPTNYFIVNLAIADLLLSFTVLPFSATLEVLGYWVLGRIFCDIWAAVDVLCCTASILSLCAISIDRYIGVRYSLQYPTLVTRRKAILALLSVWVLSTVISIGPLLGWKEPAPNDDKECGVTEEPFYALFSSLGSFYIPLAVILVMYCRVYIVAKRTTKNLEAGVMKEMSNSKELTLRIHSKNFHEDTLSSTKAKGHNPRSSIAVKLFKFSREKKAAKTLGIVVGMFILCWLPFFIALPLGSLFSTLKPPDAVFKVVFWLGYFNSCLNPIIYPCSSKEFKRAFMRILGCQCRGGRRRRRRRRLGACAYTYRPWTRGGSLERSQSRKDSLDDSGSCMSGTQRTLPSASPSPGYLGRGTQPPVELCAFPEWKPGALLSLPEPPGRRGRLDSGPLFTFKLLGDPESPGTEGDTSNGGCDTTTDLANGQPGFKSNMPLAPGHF
T2 sequence (P23944 whole entry): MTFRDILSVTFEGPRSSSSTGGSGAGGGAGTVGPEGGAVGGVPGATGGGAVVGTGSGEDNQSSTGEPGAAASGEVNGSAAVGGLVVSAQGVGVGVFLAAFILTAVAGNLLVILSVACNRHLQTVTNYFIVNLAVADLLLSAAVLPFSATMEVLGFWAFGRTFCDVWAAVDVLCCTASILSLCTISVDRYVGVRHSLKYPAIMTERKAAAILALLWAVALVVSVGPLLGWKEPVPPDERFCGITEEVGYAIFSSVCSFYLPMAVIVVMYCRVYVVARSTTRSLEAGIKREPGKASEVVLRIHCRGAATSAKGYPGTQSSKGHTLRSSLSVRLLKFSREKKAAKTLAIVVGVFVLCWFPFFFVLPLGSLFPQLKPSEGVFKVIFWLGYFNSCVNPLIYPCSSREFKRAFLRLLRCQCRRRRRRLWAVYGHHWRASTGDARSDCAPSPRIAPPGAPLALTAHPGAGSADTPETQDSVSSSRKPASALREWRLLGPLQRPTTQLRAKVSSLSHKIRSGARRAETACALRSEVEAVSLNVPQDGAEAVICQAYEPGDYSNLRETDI
T2 sequence (P43140 whole entry): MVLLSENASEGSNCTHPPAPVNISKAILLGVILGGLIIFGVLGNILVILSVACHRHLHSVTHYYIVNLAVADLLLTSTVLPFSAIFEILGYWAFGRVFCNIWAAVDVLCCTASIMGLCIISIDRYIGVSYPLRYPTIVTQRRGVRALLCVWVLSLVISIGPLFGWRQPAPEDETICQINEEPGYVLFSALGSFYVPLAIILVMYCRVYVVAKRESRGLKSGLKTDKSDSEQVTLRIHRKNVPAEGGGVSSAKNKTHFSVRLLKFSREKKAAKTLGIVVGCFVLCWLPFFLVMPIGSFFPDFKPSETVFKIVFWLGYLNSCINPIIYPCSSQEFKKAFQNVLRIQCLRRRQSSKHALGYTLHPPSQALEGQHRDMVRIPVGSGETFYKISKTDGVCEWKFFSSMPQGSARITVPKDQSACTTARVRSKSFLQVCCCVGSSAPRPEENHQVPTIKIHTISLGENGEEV
Nature of the assay: Binding affinity against Alpha-1 adrenergic receptor using radioligand [3H]prazosin binding assay. Type of assay: protein assay. In short, it runs like this:
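Inhibition of [³H]prazosin (0.1 nM final) binding in rat cortex membranes; phentolamine (10 µM final) defines nonspecific binding.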

In assay [3] the target is T3, D(2) dopamine receptor (Rattus norvegicus, UniProt P61169). Nature of the assay: Compound was evaluated for their affinity against dopamine receptor D2 by displacing [3H]-spiperone in rat striatal membrane. Type of assay: cell membranes, Striatum. In short, it runs like this: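 Rat striatal membranes; [³H]spiperone 0.2 nM final; nonspecific binding defined with (+)-butaclamol 1.0 µM final. Four to six concentrations, each run in triplicate; Ki obtained by nonlinear regression analysis.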

Assay [4] has as its target D(2) dopamine receptor (Homo sapiens, UniProt P14416). Nature of the assay: Compound was evaluated […] for Dopamine receptor D2 mitogenesis. [3H]thymidine incorporation in CHO p-5 cells expressing human D2 receptors. Type of assay: organism-based. In short, it runs like this: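 CHO p-5 cells transfected with human D2L receptor are grown 2 days at 37 °C in medium with 10% calf serum, then rinsed and put in serum-free medium. Compound (in water) is added for 16-17 h, then [³H]thymidine (1 µCi/well) for 4 h. Cells are harvested and counted. Maximal effect is given as % of quinpirole (100%).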

Assay [5] concerns the target T3, D(2) dopamine receptor. In words: Binding affinity against Dopamine receptor D2 in CHO-K1 cells using radioligand [3H]NPA binding assay. Type of assay: cell-based.
In assay [6] the test system is Monkey. Nature of the assay: Compound was tested for inhibition of conditioned avoidance after administering perorally(po) in squirrel monkeys. Type of assay: functional. Conditions: Cebidae, in Saimiri.
Assay [7] deals with Mus musculus. In words: Compound was tested for the inhibition of locomotor activity (LMA)by administering Intraperitoneally in mouse. Type of assay: functional. The note with it: ip. The method, boiled down:
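Mice dosed ip, then tested immediately for 1 h in darkened cylindrical photobeam chambers. Percent inhibition of locomotor activity relative to vehicle-treated animals; ED50 derived from three to six doses, n = 6-18 animals/dose.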

For assay [8], the system named is Rattus norvegicus. In words: Percent decrease of the firing rate of rat substantia nigra DA neurons at a dose of 2.5 mg/kg ip. Conditions: route intraperitoneal. Type of assay: functional.
Assay [9] relates to Rattus norvegicus. In words: Percent reversal of the increase on DOPA levels in the striatum of GBL-treated rats at a dose of 10 mg/kg ip. Type of assay: functional. The note with it: route intraperitoneal.
The subject of assay [10] is Rattus norvegicus. In words: Compound was tested for the inhibition of locomotor activity (LMA)by administering orally in rat. Type of assay: functional. The note with it: po. The method, boiled down:
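Rats dosed orally 1 h before a 30 min test in darkened cylindrical photobeam chambers. Percent inhibition of locomotor activity relative to vehicle-treated animals; ED50 derived from three to six doses, n = 6-18 animals/dose.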

Assay [11] addresses D(1A) dopamine receptor (Rattus norvegicus, UniProt P18901). In words: Binding affinity against dopamine receptor D1 using radioligand ([3H]-SCH 23390) binding assay.
Assay [12] deals with T1, 5-hydroxytryptamine receptor 1A. Described as §1. The method, boiled down: as §2
Assay [13] concerns the target T4, D(4) dopamine receptor (Homo sapiens, UniProt P21917).
T4 sequence (P21917 whole entry): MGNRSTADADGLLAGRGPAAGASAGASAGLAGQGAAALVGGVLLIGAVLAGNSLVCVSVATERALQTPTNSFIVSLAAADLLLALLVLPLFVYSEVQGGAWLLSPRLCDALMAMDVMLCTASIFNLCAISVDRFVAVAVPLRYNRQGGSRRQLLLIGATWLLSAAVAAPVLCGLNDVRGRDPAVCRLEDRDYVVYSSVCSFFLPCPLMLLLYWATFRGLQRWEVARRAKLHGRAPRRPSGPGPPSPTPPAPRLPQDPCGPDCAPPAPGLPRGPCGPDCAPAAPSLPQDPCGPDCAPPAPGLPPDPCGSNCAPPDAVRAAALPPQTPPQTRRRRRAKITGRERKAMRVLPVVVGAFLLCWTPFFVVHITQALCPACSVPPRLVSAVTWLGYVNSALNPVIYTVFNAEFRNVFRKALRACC
In words: Binding affinity against human Dopamine receptor D4 in CHO-K1 cells using [3H]spiperone as radioligand. Type of assay: cell-based. In short, it runs like this: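 Human D4.2 receptor expressed in CHO K1 cells; [³H]spiperone 0.2 nM final; nonspecific binding defined with haloperidol 1.0 µM final.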

Data on two compounds can be found in ChEMBL document CHEMBL1129267, “Aryl 1-but-3-ynyl-4-phenyl-1,2,3,6-tetrahydropyridines as potential antipsychotic agents: synthesis and structure-activity relationships” (J Med Chem, 1996).

T3 sequence (P61169 whole entry): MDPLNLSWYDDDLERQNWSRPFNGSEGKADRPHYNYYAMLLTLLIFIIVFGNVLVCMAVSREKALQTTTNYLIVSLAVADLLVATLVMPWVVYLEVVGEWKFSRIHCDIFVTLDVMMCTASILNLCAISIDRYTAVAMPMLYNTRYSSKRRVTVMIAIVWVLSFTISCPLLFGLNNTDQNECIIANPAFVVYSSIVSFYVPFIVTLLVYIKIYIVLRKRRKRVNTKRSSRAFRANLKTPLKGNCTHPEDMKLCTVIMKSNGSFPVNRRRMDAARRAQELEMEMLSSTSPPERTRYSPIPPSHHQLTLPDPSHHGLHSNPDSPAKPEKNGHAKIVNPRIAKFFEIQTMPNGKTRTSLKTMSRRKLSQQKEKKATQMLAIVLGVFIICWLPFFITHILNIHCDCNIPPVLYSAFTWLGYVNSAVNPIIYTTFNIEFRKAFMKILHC
D(2) dopamine receptor (Homo sapiens, UniProt P14416), sequence (P14416 whole entry): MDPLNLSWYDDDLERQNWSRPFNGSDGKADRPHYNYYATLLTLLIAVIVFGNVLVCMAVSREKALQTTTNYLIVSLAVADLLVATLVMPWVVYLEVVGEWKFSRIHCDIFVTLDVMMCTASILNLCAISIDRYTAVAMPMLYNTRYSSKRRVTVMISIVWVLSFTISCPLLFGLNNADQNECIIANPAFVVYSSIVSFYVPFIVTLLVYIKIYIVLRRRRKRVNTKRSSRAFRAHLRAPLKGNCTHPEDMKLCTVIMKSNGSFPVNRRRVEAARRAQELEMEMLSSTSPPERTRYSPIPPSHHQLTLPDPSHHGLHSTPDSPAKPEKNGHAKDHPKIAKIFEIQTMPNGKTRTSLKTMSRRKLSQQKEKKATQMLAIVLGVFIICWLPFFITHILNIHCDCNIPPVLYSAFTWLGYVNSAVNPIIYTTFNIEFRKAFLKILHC
D(1A) dopamine receptor, sequence (P18901 whole entry): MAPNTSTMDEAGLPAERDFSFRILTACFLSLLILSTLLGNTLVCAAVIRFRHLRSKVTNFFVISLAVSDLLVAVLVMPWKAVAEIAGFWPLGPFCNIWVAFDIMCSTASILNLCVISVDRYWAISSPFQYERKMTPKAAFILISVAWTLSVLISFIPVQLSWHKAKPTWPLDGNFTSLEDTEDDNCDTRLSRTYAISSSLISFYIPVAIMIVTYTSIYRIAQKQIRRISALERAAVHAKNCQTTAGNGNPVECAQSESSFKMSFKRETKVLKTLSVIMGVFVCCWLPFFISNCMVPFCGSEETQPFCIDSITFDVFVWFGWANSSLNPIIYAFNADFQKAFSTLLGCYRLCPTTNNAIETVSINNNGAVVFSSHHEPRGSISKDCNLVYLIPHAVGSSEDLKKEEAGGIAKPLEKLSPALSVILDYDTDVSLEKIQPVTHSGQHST

Regarding `Nc1cccc(C#CCCN2CC=C(c3ccccc3)CC2)c1`, the Ki stood at 1550 nM in assay [1], 107 nM in assay [2], 87 nM in [3] and 18 nM in assay [5]. Besides, in assay [4], the Max effect came to 75%. Moreover, the 50% effective dose (ED50) was found to be 9.3 mg/kg in [6], 0.68 mg/kg in assay [7] and 5.6 mg/kg in assay [10]. Also, the Decrease in assay [8] is listed as 98%; in assay [9], 42%.
On to `Nc1ccc(C#CCCN2CC=C(c3ccccc3)CC2)cc1`, for which the Ki in assay [2] is 34.5 nM; in [3], 48 nM; in [11] it was above 10000 nM; in assay [5], 0.67 nM; in assay [12], above 10000 nM; in assay [13], 228 nM. In [4], the Max effect amounted to 49%. The ED50 in assay [6] is 3.8 mg/kg; in assay [10] it was 2.7 mg/kg. The Decrease in assay [8] is recorded as 81%.

The term Ki denotes the equilibrium dissociation constant of an inhibitor or competing ligand from its target. The term ED50 denotes the dose that gives a 50% effect, or the effect in half of the subjects.
